Data on 25 compounds can be found in ChEMBL document CHEMBL1127026, “Novel antagonists of 5-HT3 receptors. Synthesis and biological evaluation of piperazinylquinoxaline derivatives” (J Med Chem, 1993).

Structures are written as SMILES. Bounds are passed on as bounds.

For experiment [1], the target named is Serotonin 2 (5-HT2) receptor (Rattus norvegicus) (UniProt P30994+P08909+P14842). The experiment in a line: Tested for antagonistic activity against 5-hydroxytryptamine 2 receptor from rat thoracic aorta. In kind it is functional, tissue-based. The arrangement: concentration or dose not given beside the values. As to conditions: concentration not given here. The method in brief: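 Thoracic aorta rings (2-3 mm) from male Wistar rats (200-250 g), resting tension 1.5 g, equilibrated 60-90 min. Contracted with 5-HT 3×10^-6 M, taken as 100%. Compounds at 10^-5 M were incubated for 30 min before 5-HT was re-added. Inhibition given as % of the prior response. Means ± SE of 4-6 experiments.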

Experiment [2] concerns 5-HT3 receptor (Cavia porcellus). The experiment in a line: Tested for the antagonistic activity against 5-hydroxytryptamine 3 receptor from guinea pig ileum. The arrangement: concentration or dose not given beside the values. As to conditions: concentration not given here.
Another experiment has as its system Rattus norvegicus. Description: Tested in vivo for antagonistic activity to bradycardic effect of 5-HT in anesthetized rats. As to conditions: read-out: ID50. In kind it is functional. The method in brief: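 Male Sprague-Dawley rats (500-550 g), urethane 1 g/kg ip. Heart rate derived from carotid arterial pressure. Serotonin 4 μg/kg iv bolus every 15 min; compounds given iv via the jugular vein 2 min before serotonin. Percent inhibition of bradycardia recorded; ID50 by Litchfield-Wilcoxon.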

The species entered for another experiment is Cavia porcellus. The experiment in a line: Antagonism to 2-methyl-5-HT induced contractions in guinea pig ileum. In kind it is functional. The conditions noted are these: read-out: pA2 (converted). In outline: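 Isometric recording at 0.5 g resting tension in physiological salt solution gassed with 95% O2/5% CO2 at 37 °C, after 30-min equilibration. Tissue incubated 30 min with a single antagonist concentration before agonist; pA2 calculated against 2-methyl-5-HT by Furchgott's single-concentration method, […]. Means of three to six experiments.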

Experiment [3] has as its target Serotonin 1 (5-HT1) receptor (Rattus norvegicus, UniProt P28564+P30940+P19327+P28565). Description: Displacement of binding of [3H]-5-HT to 5-hydroxytryptamine 1 receptor in rat cerebral cortex. In kind it is tissue-based. In outline:
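Rat cortical membranes homogenized in 50 mM Tris-HCl, centrifuged, pre-incubated at 37 °C for 10 min, then resuspended with 0.1% ascorbic acid and 10 μM pargyline. Incubated with 0.3 nM [3H]-5-HT for 10 min at 37 °C. Nonspecific binding defined with 10 μM 5-HT. Filtered and counted by scintillation. Means of 3-6 experiments.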

Experiment [4] concerns the target T1, Serotonin 3 (5-HT3) receptor (Rattus norvegicus, UniProt P35563+Q9JJ16).
T1 sequence (P35563 whole entry): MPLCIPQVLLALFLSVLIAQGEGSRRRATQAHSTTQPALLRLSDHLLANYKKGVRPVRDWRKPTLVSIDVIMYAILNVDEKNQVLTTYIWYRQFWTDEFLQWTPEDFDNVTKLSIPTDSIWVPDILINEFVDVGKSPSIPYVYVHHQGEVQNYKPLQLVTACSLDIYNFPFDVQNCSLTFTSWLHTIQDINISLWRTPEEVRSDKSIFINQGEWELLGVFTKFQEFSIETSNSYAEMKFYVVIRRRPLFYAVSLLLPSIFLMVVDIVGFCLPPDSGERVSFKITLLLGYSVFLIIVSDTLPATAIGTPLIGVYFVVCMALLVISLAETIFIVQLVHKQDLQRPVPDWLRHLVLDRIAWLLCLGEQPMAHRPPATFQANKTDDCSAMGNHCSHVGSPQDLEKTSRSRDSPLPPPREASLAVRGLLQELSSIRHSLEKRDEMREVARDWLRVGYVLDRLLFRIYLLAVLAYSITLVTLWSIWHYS
T1 sequence (Q9JJ16 whole entry): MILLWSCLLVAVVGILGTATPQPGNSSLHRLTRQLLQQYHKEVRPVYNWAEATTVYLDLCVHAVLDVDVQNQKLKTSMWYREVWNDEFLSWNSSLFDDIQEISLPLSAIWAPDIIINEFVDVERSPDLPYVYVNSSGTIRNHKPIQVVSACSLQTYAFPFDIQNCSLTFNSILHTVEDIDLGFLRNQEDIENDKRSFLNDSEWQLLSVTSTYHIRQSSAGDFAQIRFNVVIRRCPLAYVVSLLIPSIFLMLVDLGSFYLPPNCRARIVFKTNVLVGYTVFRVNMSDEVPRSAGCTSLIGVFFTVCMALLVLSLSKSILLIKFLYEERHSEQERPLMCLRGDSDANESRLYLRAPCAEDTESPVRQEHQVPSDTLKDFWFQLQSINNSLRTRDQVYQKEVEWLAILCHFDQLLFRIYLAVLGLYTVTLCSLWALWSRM
Description: Displacement of binding of [3H]-BRL 43694 to 5-hydroxytryptamine 3 receptor in rat cerebral cortex. In kind it is tissue-based.

Sequence of Serotonin 2 (5-HT2) receptor (Rattus norvegicus) (P08909 whole entry, looked up): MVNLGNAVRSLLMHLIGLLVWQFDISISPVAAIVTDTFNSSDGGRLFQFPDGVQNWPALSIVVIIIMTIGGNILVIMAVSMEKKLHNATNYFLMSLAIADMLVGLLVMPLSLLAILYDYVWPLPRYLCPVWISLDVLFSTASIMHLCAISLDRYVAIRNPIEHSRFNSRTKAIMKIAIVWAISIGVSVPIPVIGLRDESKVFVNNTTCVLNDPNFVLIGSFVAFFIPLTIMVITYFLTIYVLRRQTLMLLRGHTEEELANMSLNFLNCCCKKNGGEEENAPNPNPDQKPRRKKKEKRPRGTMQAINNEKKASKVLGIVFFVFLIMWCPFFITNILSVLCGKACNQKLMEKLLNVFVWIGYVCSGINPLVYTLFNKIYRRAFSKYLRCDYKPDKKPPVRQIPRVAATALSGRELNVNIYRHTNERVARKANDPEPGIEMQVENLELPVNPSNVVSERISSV
Sequence of Serotonin 2 (5-HT2) receptor (Rattus norvegicus) (P14842 whole entry, looked up): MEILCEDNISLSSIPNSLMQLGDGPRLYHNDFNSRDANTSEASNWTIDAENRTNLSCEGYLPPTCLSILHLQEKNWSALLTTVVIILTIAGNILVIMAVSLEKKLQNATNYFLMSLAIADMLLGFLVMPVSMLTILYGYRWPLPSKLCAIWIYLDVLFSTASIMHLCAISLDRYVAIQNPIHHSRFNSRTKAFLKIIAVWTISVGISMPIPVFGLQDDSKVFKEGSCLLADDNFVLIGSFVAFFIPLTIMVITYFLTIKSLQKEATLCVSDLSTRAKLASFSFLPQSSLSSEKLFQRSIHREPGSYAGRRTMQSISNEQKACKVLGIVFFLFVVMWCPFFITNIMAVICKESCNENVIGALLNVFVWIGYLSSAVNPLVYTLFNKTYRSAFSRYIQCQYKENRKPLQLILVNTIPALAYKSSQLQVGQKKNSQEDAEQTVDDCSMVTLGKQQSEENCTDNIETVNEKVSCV
Sequence of Serotonin 2 (5-HT2) receptor (Rattus norvegicus) (P30994 whole entry, looked up): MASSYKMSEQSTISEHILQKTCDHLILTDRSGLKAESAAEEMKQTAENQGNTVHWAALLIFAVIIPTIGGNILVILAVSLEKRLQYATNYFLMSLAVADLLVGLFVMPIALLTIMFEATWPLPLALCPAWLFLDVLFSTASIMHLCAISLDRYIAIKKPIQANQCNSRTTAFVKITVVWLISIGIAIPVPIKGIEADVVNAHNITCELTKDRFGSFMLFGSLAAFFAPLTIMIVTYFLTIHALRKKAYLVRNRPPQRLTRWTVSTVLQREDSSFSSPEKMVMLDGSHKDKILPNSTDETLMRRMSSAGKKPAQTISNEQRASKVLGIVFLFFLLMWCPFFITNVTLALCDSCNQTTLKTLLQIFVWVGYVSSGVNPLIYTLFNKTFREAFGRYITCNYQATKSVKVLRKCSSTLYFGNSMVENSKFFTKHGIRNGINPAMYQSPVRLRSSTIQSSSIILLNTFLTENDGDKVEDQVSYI

Regarding `N#Cc1nc2ccccc2nc1N1CCN(c2ccc(Cl)cc2)CC1`, the inhibition is 7% in experiment [1] and 11% in experiment [2].

Turning to `CCCCN1CCN(c2nc3ccccc3nc2C#N)CC1`, the inhibition in experiment [2] is 12.5%.

For `CCN1CCN(c2nc3ccc([N+](=O)[O-])cc3nc2C#N)CC1`, in experiment [2], the inhibition was found to be 21.3%.

In the case of `CCOC(=O)CN1CCN(c2nc3ccccc3nc2C#N)CC1`, the inhibition in experiment [1] came out at 5.1%; in experiment [2], 14.4%.

In experiment [2], `N#Cc1nc2cc([N+](=O)[O-])ccc2nc1N1CCNCC1` had an inhibition of 7.7%.

With `CCCCCN1CCN(c2nc3ccccc3nc2C#N)CC1`, the inhibition in experiment [1] worked out at 3.9%; in experiment [2], 18%.

Consider `COc1ccccc1N1CCN(c2nc3ccccc3nc2C#N)CC1`, for which the inhibition in experiment [2] stood at 10.6%.

For the compound `CN1CCN(c2nc3ccccc3nc2C#N)CC1`, the inhibition in experiment [2] amounted to 48.4%.

On to `N#Cc1nc2ccccc2nc1N1CCN(c2ccc([N+](=O)[O-])cc2)CC1`, for which the inhibition in experiment [2] is 18%.

For the compound `CCN1CCN(c2nc3ccccc3nc2C#N)CC1`, the ED50 in the experiment with Rattus norvegicus came out at 0.015 mg/kg. The Kb in the experiment listed under Cavia porcellus is 63.1 nM. Besides, the Ki in experiment [3] was over 1000 nM; in experiment [4] it was 100 nM. Also, the inhibition in experiment [1] is 9.1%; in experiment [2] it was 80.5%.

With `N#Cc1nc2ccccc2nc1N1CCN(Cc2ccccc2)CC1`, the inhibition in experiment [1] worked out at 20.5%; in experiment [2], 12.4%.

In the case of `N#Cc1nc2ccccc2nc1N1CCN(c2cccc(C(F)(F)F)c2)CC1`, the inhibition stood at 18.3% in experiment [1] and 39.5% in experiment [2].

For `Cc1ccc(N2CCN(c3nc4ccccc4nc3C#N)CC2)cc1`, the inhibition is 4.6% in experiment [1] and 15.8% in experiment [2].

With `Cc1nccn1CC1CCc2c(c3ccccc3n2C)C1=O` (centres undefined) [ONDANSETRON], the ED50 in the experiment on Rattus norvegicus was determined as 0.0004 mg/kg. In addition, in the experiment listed under Cavia porcellus, the Kb is 126 nM. This compound also displayed an inhibition in experiment [1] of 0.6%.

Regarding `CCN1CCN(c2nc3ccc(N)cc3nc2C#N)CC1`, the inhibition in experiment [2] worked out at 43.5%.

`COc1cccc(N2CCN(c3nc4ccccc4nc3C#N)CC2)c1`: the inhibition in experiment [1] is 4.6%; in experiment [2], 3.5%.

Compound `CC(=O)c1ccc(N2CCN(c3nc4ccccc4nc3C#N)CC2)cc1` had an inhibition in experiment [2] of 7.4%.

For `N#Cc1nc2ccccc2nc1N1CCN(c2ccccc2)CC1`, the inhibition in experiment [1] amounted to 8.4%; in experiment [2], 21.9%.

Consider `N#Cc1nc2ccccc2nc1N1CCNCC1`, for which the ED50 in the experiment on Rattus norvegicus came to 0.027 mg/kg. Besides, the Kb in the experiment listed under Cavia porcellus was 1580 nM. The Ki in experiment [3] was 345 nM; in experiment [4], 90 nM. Also, the inhibition in experiment [1] was found to be 9.1%; in experiment [2] it was 63.7%.

`N#Cc1nc2ccccc2nc1N1CCN(Cc2ccc3c(c2)OCO3)CC1` came in with an inhibition in experiment [2] of 28.4%.

Take `CCCN1CCN(c2nc3ccccc3nc2C#N)CC1`: the ED50 in the experiment on Rattus norvegicus turned out to be 0.38 mg/kg. For the same compound, in the experiment filed under Cavia porcellus, the Kb was 1000 nM. For the same compound, the inhibition constant Ki was over 1000 nM in experiment [3] and 40 nM in experiment [4]. Besides, the inhibition in experiment [1] was 12.5%; in experiment [2] it was 63.3%.

Consider `CN1[C@@H]2CC[C@H]1C[C@@H](OC(=O)c1c[nH]c3ccccc13)C2.Cl`, for which the ED50 with Rattus norvegicus is 0.002 mg/kg. For the same compound, the Kb in the experiment listed under Cavia porcellus is 3.98 nM. For the same compound, the Ki in experiment [3] is over 1000 nM; in experiment [4] it was 3.8 nM. The inhibition in experiment [1] came to 2.4%.

In the case of `C=CCN1CCN(c2nc3ccccc3nc2C#N)CC1`, the ED50 in the experiment on Rattus norvegicus came to 0.02 mg/kg. For the same compound, the Kb in the experiment filed under Cavia porcellus is 0.0631 nM. Further, the Ki in experiment [3] was over 1000 nM; in experiment [4], 8 nM. The compound further showed an inhibition in experiment [1] of 9.1%.

Compound `N#Cc1nc2ccccc2nc1N1CCN(c2ccc(F)cc2)CC1` had an inhibition in experiment [2] of 21.4%.

With `N#Cc1nc2ccccc2nc1N1CCN(CCc2ccccc2)CC1`, the inhibition in experiment [1] came out at 25%; in experiment [2] it was 29.2%.

What is called inhibition is the drop in the measured response relative to a control, in per cent. The Ki is a dissociation constant, usually derived from enzyme kinetics or from competition with a known ligand.
